Assays:
Settings in all cases: stereoisomer not certain
[1] = molecular target: T1, OR5P3 (Homo sapiens) (UniProt Q8WZ94)
T1 sequence (whole entry): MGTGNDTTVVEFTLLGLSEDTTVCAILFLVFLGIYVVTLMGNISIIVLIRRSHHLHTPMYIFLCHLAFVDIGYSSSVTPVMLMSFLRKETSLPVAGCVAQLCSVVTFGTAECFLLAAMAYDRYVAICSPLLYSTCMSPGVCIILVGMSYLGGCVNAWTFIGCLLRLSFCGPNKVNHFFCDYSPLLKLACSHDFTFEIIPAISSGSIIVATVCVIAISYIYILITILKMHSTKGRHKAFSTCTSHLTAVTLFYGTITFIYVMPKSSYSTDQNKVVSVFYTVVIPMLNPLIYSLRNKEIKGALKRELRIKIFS
Summary of the method: (§1)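 Transient luciferase assays in mammalian cell lines were common, though methods varied by source. The values come from published papers and their supplementary material, with extra details from the original authors when needed. Responsive refers to a measured signal the original authors judged statistically different from baseline, and non-responsive (inactive) to the remainder.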

[2] = molecular target: OR5T1 (Homo sapiens) (UniProt Q8NG75)
Summary of the method: as §1

[3] = molecular target: OR5T2 (Homo sapiens) (UniProt Q8NGG2)
Summary of the method: as §1

[4] = molecular target: OR5T3 (Homo sapiens) (UniProt Q8NGG3)
Summary of the method: as §1

[5] = molecular target: OR5V1 (Homo sapiens) (UniProt Q9UGF6)
Summary of the method: as §1

[6] = molecular target: OR5W2 (Homo sapiens) (UniProt Q8NH69)
Summary of the method: as §1

[7] = system: OR5P3 L301R
Summary of the method: as §1

[8] = system: OR5R1 C122R S128G F184L
Summary of the method: as §1

[9] = system: OR5T2 S4G
Summary of the method: as §1

[10] = system: OR5W2 R189C
Summary of the method: as §1

Measured: odorant receptor agonist call;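 also: active if original authors judged signal statistically different from baseline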

Chain of OR5W2 (Homo sapiens) (Q8NH69 whole entry): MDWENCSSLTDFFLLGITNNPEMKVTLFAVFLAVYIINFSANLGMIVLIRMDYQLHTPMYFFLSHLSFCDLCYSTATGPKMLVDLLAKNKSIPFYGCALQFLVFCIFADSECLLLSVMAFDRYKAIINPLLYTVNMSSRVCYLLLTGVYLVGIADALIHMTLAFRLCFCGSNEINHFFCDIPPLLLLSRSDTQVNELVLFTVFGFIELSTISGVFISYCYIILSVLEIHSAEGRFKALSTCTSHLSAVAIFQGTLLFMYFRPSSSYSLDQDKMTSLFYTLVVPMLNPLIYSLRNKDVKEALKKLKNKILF
Chain of OR5T3 (Homo sapiens) (Q8NGG3 whole entry): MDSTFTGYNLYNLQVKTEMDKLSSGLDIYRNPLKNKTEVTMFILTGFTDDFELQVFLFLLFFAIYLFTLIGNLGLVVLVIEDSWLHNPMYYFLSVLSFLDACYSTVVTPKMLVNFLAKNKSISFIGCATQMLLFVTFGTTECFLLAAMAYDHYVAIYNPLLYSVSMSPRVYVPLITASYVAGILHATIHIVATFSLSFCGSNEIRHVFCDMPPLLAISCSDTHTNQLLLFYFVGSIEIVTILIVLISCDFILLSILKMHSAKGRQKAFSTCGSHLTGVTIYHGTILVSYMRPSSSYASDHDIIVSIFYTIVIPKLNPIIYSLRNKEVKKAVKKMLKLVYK
Chain of OR5T2 (Homo sapiens) (Q8NGG2 whole entry): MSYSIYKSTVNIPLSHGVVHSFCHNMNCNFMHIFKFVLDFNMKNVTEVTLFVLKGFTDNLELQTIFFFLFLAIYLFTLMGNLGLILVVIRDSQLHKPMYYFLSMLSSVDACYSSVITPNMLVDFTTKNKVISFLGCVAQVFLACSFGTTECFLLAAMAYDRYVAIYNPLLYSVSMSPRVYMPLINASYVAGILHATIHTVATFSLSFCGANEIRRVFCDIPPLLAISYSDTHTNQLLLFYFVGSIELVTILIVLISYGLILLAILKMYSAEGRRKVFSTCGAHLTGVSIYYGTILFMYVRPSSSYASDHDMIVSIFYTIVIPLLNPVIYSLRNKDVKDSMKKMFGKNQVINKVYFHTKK
Chain of OR5V1 (Homo sapiens) (Q9UGF6 whole entry): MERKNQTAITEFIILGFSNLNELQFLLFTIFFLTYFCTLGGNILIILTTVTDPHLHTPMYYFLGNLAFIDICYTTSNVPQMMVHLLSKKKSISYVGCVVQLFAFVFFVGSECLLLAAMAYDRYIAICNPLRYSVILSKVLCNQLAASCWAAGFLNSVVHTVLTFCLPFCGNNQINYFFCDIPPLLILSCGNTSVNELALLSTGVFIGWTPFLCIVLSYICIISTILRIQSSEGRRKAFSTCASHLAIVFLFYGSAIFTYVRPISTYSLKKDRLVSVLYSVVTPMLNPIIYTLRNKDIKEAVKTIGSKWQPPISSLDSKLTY
Chain of OR5T1 (Homo sapiens) (Q8NG75 whole entry): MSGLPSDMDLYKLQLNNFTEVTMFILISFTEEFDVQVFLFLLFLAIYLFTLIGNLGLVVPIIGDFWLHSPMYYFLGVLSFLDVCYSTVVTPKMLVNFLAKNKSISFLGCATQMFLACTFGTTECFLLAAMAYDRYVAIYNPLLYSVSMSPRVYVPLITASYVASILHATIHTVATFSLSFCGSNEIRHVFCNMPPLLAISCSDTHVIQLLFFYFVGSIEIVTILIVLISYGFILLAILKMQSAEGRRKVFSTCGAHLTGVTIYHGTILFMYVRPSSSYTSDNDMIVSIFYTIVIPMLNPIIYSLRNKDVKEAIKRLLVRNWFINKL
Chain of OR5W2 R189C (as listed by the source, stated change not applied): as the sequence (Q8NH69 whole entry) above, with R189C counted along it
Chain of OR5T2 S4G (as listed by the source): as the sequence (Q8NGG2 whole entry) above, with S4G counted along it
Chain of OR5P3 L301R (as listed by the source, stated change not applied): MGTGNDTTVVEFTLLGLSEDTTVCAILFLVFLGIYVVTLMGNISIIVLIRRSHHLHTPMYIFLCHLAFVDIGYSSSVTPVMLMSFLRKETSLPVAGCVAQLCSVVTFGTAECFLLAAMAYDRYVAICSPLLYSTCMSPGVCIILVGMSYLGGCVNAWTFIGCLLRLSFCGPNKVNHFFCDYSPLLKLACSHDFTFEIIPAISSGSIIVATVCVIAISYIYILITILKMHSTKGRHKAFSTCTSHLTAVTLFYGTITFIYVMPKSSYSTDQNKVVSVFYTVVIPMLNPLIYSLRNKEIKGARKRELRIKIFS

Cc1c([N+](=O)[O-])c(C)c([N+](=O)[O-])c(C(C)(C)C)c1[N+](=O)[O-]
inactive: [1] | [2] | [3] | [4] | [5] | [6]

C=CCc1ccccc1
inactive: [1]

CCC1CCC(=O)O1 (centres undefined)
inactive: [1]

C=CCOC(=O)Cc1ccccc1
inactive: [1] | [7] | [8] | [2] | [3] | [9] | [4] | [5] | [6] | [10]

O=c1cc(O)c2ccccc2o1
inactive: [1]
